Source: ChEMBL document CHEMBL4715796, “Discovery of Chromane Containing Hepatitis C Virus (HCV) NS5A Inhibitors with Improved Potency against Resistance-Associated Variants” (J Med Chem, 2016)

Columns and labels:
Format in all cases: cell-based
Huh-7 [1] = test: Inhibition of NS5A in Hepatitis C virus subtype 2b infected in human HuH7 cells assessed as reduction in viral replication by luciferase reporter gene assay
Method in brief: (§1)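 Transient replicon assay with GT1a-H77, GT1b-Con1 or chimeric replicons, electroporated into a Huh7-derived cell line. Percent inhibition of replication, read as a drop in luciferase signal, was calculated at each concentration to give EC90. Values are means of at least two experiments.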

[2] = system: T1, Nonstructural protein 5A (Hepatitis C virus), Q5L478 [Y93H]; test: Inhibition of NS5A Y93H mutant in Hepatitis C virus subtype 1a infected in human HuH7 cells assessed as reduction in viral replication by luciferase reporter gene assay; settings: Huh-7
T1 sequence (whole entry): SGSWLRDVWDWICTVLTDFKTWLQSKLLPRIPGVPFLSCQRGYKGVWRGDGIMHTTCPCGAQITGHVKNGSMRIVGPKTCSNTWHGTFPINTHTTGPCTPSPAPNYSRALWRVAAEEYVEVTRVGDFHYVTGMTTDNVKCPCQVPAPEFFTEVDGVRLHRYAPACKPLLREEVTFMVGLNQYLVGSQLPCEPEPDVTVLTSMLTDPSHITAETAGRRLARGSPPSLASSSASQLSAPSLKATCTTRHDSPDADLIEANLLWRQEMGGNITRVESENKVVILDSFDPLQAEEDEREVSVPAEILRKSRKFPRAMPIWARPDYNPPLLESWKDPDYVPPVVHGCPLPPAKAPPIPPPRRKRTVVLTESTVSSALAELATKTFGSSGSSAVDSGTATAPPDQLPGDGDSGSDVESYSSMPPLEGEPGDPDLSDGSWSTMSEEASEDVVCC
Method in brief: (§2)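 NS5A resistance variants engineered into GT1a-H77 or GT1b-Con1 replicons. Each variant replicon is transfected transiently by electroporation into a Huh7-derived cell line. Percent inhibition is taken from the drop in luciferase signal at each compound concentration, and EC90 is calculated from these. Values are means of at least two experiments.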

Huh-7 [3] = test: Inhibition of NS5A in Hepatitis C virus subtype 1a infected in human HuH7 cells assessed as reduction in viral replication by luciferase reporter gene assay; method in brief: as §1
Huh-7 [4] = test: Inhibition of NS5A in Hepatitis C virus subtype 3a infected in human HuH7 cells assessed as reduction in viral replication by luciferase reporter gene assay; method in brief: as §1
Huh-7 [5] = test: Inhibition of NS5A in Hepatitis C virus subtype 4a infected in human HuH7 cells assessed as reduction in viral replication by luciferase reporter gene assay; method in brief: as §1
[6] = system: Nonstructural protein 5A (Hepatitis C virus), Q5L478 [UNDEFINED MUTATION]; test: Inhibition of NS5A L31V mutant in Hepatitis C virus subtype 1a infected in human HuH7 cells assessed as reduction in viral replication by luciferase reporter gene assay; settings: Huh-7; method in brief: as §2
Huh-7 [7] = test: Inhibition of NS5A in Hepatitis C virus subtype 1b infected in human HuH7 cells assessed as reduction in viral replication by luciferase reporter gene assay; method in brief: as §1

SMILES | EC90 (Huh-7 [1]) [nM] | EC90 [2] [nM] | EC90 (Huh-7 [3]) [nM] | EC90 (Huh-7 [4]) [nM] | EC90 (Huh-7 [5]) [nM] | EC90 [6] [nM] | EC90 (Huh-7 [7]) [nM]
COC(=O)N[C@H](C(=O)N1CCC[C@H]1c1ncc(-c2cc(F)c3c(c2)OC(c2ccc4c(c2)OCC(=O)N4)n2c-3cc3cc(-c4cnc([C@@H]5CCCN5C(=O)[C@@H](NC(=O)OC)C(C)C)[nH]4)ccc32)[nH]1)C(C)C (stereo not given in full) | 22 | 32 | 0.01 | 0.4 | – | – | –
COC(=O)N[C@H](C(=O)N1CCC[C@H]1c1ncc(-c2cc(F)c3c(c2)OC(c2ccc4c(c2)CCCO4)n2c-3cc3cc(-c4cnc([C@@H]5CCCN5C(=O)[C@@H](NC(=O)OC)C(C)C)[nH]4)ccc32)[nH]1)C(C)C (stereo not given in full) | 7 | 4 | 0.003 | 0.02 | – | – | –
COC(=O)N[C@H](C(=O)N1CCC[C@H]1c1ncc(-c2cc(F)c3c(c2)OC(c2ccc4c(c2)CCCC4)n2c-3cc3cc(-c4cnc([C@@H]5CCCN5C(=O)[C@@H](NC(=O)OC)C(C)C)[nH]4)ccc32)[nH]1)C(C)C (stereo not given in full) | 2 | 2 | 0.005 | 0.01 | – | – | –
COC(=O)N[C@H](C(=O)N1CCC[C@H]1c1ncc(-c2cc(F)c3c(c2)OC(c2ccc4c(c2)OCCC4(F)F)n2c-3cc3cc(-c4cnc([C@@H]5CCCN5C(=O)[C@@H](NC(=O)OC)C(C)C)[nH]4)ccc32)[nH]1)C(C)C (stereo not given in full) | 0.2 | 0.7 | 0.002 | 0.007 | 0.002 | 0.01 | 0.002
COC(=O)N[C@H](C(=O)N1CCC[C@H]1c1ncc(-c2cc(F)c3c(c2)OC(c2cccc4ccccc24)n2c-3cc3cc(-c4cnc([C@@H]5CCCN5C(=O)[C@@H](NC(=O)OC)C(C)C)[nH]4)ccc32)[nH]1)C(C)C (stereo not given in full) | 31 | 32 | 0.01 | 0.1 | – | 0.09 | –
COC(=O)N[C@H](C(=O)N1CCC[C@H]1c1ncc(-c2cc(F)c3c(c2)OC(c2ccc4c(c2)OCC(=O)N4C)n2c-3cc3cc(-c4cnc([C@@H]5CCCN5C(=O)[C@@H](NC(=O)OC)C(C)C)[nH]4)ccc32)[nH]1)C(C)C (stereo not given in full) | 2 | 3 | 0.002 | 0.01 | – | – | –
COC(=O)N[C@H](C(=O)N1CCC[C@H]1c1ncc(-c2cc(F)c3c(c2)OC(c2ccc4c(c2)CC[C@@H](C)O4)n2c-3cc3cc(-c4cnc([C@@H]5CCCN5C(=O)[C@@H](NC(=O)OC)C(C)C)[nH]4)ccc32)[nH]1)C(C)C (stereo not given in full) | 7 | 2 | 0.005 | 0.02 | – | – | –
COC(=O)N[C@H](C(=O)N1CCC[C@H]1c1ncc(-c2cc(F)c3c(c2)OC(c2ccc4c(c2)COCC4)n2c-3cc3cc(-c4cnc([C@@H]5CCCN5C(=O)[C@@H](NC(=O)OC)C(C)C)[nH]4)ccc32)[nH]1)C(C)C (stereo not given in full) | 4 | 2 | 0.003 | 0.02 | – | – | –
COC(=O)N[C@H](C(=O)N1CCC[C@H]1c1ncc(-c2cc(F)c3c(c2)OC(c2ccc4c(c2)CCC(C)(C)O4)n2c-3cc3cc(-c4cnc([C@@H]5CCCN5C(=O)[C@@H](NC(=O)OC)C(C)C)[nH]4)ccc32)[nH]1)C(C)C (stereo not given in full) | 2 | 0.9 | 0.005 | 0.03 | – | – | –
COC(=O)N[C@H](C(=O)N1CCC[C@H]1c1ncc(-c2cc(F)c3c(c2)OC(c2ccc4c(c2)OCO4)n2c-3cc3cc(-c4cnc([C@@H]5CCCN5C(=O)[C@@H](NC(=O)OC)C(C)C)[nH]4)ccc32)[nH]1)C(C)C (stereo not given in full) | 3 | 4 | 0.008 | 1 | – | 0.2 | –
COC(=O)N[C@H](C(=O)N1CCC[C@H]1c1ncc(-c2cc(F)c3c(c2)OC(c2ccc4c(c2)CC[C@H](C)O4)n2c-3cc3cc(-c4cnc([C@@H]5CCCN5C(=O)[C@@H](NC(=O)OC)C(C)C)[nH]4)ccc32)[nH]1)C(C)C (stereo not given in full) | 7 | 3 | 0.004 | 0.01 | – | – | –
COC(=O)N[C@H](C(=O)N1CCC[C@H]1c1ncc(-c2cc(F)c3c(c2)OC(c2ccc4c(c2)OCC4)n2c-3cc3cc(-c4cnc([C@@H]5CCCN5C(=O)[C@@H](NC(=O)OC)C(C)C)[nH]4)ccc32)[nH]1)C(C)C (mixture of isomers) | 3 | 6 | 0.02 | 0.1 | – | 0.5 | –
COC(=O)N[C@H](C(=O)N1CCC[C@H]1c1ncc(-c2cc(F)c3c(c2)OC(c2ccc4c(c2)COC4)n2c-3cc3cc(-c4cnc([C@@H]5CCCN5C(=O)[C@@H](NC(=O)OC)C(C)C)[nH]4)ccc32)[nH]1)C(C)C (stereo not given in full) | 2 | 5 | 0.003 | 0.02 | – | – | –
COC(=O)N[C@H](C(=O)N1CCC[C@H]1c1ncc(-c2cc(F)c3c(c2)OC(c2ccc4c(c2)CC2CC2(C)O4)n2c-3cc3cc(-c4cnc([C@@H]5CCCN5C(=O)[C@@H](NC(=O)OC)C(C)C)[nH]4)ccc32)[nH]1)C(C)C (mixture of isomers) | 5 | 1 | 0.005 | 0.03 | – | – | –
COC(=O)N[C@H](C(=O)N1CCC[C@H]1c1ncc(-c2cc(F)c3c(c2)OC(c2ccc4c(c2)O[C@H](C)CC4)n2c-3cc3cc(-c4cnc([C@@H]5CCCN5C(=O)[C@@H](NC(=O)OC)C(C)C)[nH]4)ccc32)[nH]1)C(C)C (stereo not given in full) | 0.9 | 0.7 | 0.003 | 0.01 | 0.005 | 0.02 | 0.005
COC(=O)N[C@H](C(=O)N1CCC[C@H]1c1ncc(-c2cc(F)c3c(c2)OC(c2ccc4c(c2)O[C@@H](C)CC4)n2c-3cc3cc(-c4cnc([C@@H]5CCCN5C(=O)[C@@H](NC(=O)OC)C(C)C)[nH]4)ccc32)[nH]1)C(C)C (stereo not given in full) | 0.7 | 0.9 | 0.007 | 0.009 | 0.007 | 0.04 | 0.005
COC(=O)N[C@H](C(=O)N1CCC[C@H]1c1ncc(-c2cc(F)c3c(c2)OC(c2ccc4c(c2)OC(C)(C)CC4)n2c-3cc3cc(-c4cnc([C@@H]5CCCN5C(=O)[C@@H](NC(=O)OC)C(C)C)[nH]4)ccc32)[nH]1)C(C)C (stereo not given in full) | 2 | 1 | 0.005 | 0.02 | – | – | –
COC(=O)N[C@H](C(=O)N1CCC[C@H]1c1ncc(-c2cc(F)c3c(c2)OC(c2ccc4c(c2)OC(F)(F)O4)n2c-3cc3cc(-c4cnc([C@@H]5CCCN5C(=O)[C@@H](NC(=O)OC)C(C)C)[nH]4)ccc32)[nH]1)C(C)C (stereo not given in full) | 5 | 8 | 0.004 | 0.1 | – | 0.5 | –
COC(=O)N[C@H](C(=O)N1CCC[C@H]1c1ncc(-c2cc(F)c3c(c2)OC(c2ccc4ccccc4c2)n2c-3cc3cc(-c4cnc([C@@H]5CCCN5C(=O)[C@@H](NC(=O)OC)C(C)C)[nH]4)ccc32)[nH]1)C(C)C (stereo not given in full) | 1 | 7 | 0.02 | 0.04 | – | 0.2 | –
COC(=O)N[C@H](C(=O)N1CCC[C@H]1c1ncc(-c2cc(F)c3c(c2)OC(c2ccc4cccnc4c2)n2c-3cc3cc(-c4cnc([C@@H]5CCCN5C(=O)[C@@H](NC(=O)OC)C(C)C)[nH]4)ccc32)[nH]1)C(C)C (stereo not given in full) | 3 | 4 | 0.01 | 0.3 | – | 0.2 | –
